The source made the active and inactive calls. No cut-off for these calls is given here.
Tests used:
[1] = target: T1, NAD-dependent protein deacetylase sirtuin-2 (Homo sapiens) (UniProt Q8IXJ6); assay: Inhibition of human SIRT2 expressed in Escherichia coli at 50 uM after 1 hr by fluorescent biochemical assay
T1 sequence (whole entry): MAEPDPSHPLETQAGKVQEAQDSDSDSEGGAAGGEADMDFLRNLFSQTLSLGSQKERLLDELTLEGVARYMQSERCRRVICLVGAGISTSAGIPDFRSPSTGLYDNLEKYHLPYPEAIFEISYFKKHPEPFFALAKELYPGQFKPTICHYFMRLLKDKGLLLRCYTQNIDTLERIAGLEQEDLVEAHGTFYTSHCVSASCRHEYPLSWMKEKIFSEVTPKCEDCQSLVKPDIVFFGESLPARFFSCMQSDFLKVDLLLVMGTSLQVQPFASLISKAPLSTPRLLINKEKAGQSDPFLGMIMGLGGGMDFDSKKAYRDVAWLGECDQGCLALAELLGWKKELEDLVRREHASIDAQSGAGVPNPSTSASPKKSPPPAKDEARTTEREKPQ
Outline: (§1)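 Fluor de Lys two-step assay with human SIRT1 (full length, 747 aa), SIRT2 (389 aa) or SIRT3 catalytic fragment ([…]), all expressed in E. coli. Enzyme was set at 1 U/well for SIRT1 and 5 U/well for SIRT2/SIRT3. Developer was then added for 15 min at 37 °C. Read at ex 355/em 460 nm, triplicates, background-subtracted, with autofluorescence controls for activators.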

U-937 [2] = assay: Induction of apoptosis in human U937 cells assessed as caspase 3/7 activity at 50 uM after 30 hrs by FACS analysis; type: functional
Outline: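 U937 cells given 50 μM for 30 h. Apoptosis measured as caspase 3-7 activity by FACS.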

MCF7 [3] = assay: Cell cycle arrest in human MCF7 cells assessed as accumulation at G1/S phase at 50 uM after 30 hrs by FACS analysis; type: functional, cell-based
MCF7 [4] = assay: Induction of apoptosis in human MCF7 cells assessed as caspase 3/7 activity at 50 uM after 30 hrs by FACS analysis; type: functional, cell-based
U937 (Homo sapiens) = assay: Induction of granulocyte differentiation in human U937 cells assessed as increase in phycoerythrine-conjugated CD11c expression at 50 uM after 30 hrs by propidium iodide staining-based FACS analysis
[5] = Inhibition of human MSC senescence assessed as appearance of senescence-associated beta-galactosidase positive cells at 50 uM after 48 hrs by optic microscopy relative to control; type: functional; design: scale not given: the % may be the effect or the level left
Outline: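 Primary human MSC cultured 30 days (ninth passage), 3 × 10^5 cells/well, treated at 50 μM for 48 h. Cells fixed in 2% formaldehyde/0.2% glutaraldehyde, then stained overnight at 37 °C in pH 6 citrate/phosphate buffer with ferro/ferricyanide and 1 mg/mL X-Gal. Blue cells counted as % of total, with the control set as 100%.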

[6] = target: T2, NAD-dependent protein deacetylase sirtuin-1 (Homo sapiens) (UniProt Q96EB6); assay: Inhibition of human SIRT1 expressed in Escherichia coli at 50 uM after 1 hr by fluorescent biochemical assay; outline: as §1
T2 sequence (whole entry): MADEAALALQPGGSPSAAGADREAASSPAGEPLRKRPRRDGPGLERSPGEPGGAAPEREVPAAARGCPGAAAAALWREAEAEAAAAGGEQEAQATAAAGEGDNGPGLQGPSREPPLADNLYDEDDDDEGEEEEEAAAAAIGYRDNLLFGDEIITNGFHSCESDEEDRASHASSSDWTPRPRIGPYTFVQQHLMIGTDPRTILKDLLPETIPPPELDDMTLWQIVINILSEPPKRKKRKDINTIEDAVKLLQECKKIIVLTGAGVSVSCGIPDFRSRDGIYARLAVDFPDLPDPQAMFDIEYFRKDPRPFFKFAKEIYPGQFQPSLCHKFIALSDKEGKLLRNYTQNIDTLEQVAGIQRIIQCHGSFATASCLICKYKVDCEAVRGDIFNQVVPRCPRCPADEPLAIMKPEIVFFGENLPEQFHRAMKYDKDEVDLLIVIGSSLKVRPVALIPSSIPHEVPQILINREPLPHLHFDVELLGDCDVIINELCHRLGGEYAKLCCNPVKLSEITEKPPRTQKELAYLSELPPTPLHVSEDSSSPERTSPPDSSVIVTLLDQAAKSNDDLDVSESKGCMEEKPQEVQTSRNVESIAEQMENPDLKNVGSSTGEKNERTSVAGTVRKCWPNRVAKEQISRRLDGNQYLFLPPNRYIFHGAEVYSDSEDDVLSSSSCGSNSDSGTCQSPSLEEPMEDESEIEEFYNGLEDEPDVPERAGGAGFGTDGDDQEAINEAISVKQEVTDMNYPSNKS

[7] = target: T3, NAD-dependent protein deacetylase sirtuin-3, mitochondrial (Homo sapiens) (UniProt Q9NTG7); assay: Inhibition of human SIRT3 expressed in Escherichia coli at 50 uM after 1 hr by fluorescent biochemical assay; outline: as §1
T3 sequence (whole entry): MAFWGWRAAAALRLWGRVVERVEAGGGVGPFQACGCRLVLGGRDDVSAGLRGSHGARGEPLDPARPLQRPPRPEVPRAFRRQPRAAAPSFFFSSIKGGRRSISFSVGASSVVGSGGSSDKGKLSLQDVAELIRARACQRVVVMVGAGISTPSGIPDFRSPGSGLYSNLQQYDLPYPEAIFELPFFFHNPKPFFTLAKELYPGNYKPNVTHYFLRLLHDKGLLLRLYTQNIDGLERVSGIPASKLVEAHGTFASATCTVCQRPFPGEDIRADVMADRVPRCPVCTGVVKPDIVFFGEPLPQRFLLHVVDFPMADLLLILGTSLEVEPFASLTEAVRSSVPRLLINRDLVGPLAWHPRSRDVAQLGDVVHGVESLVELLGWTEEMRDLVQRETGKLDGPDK

[8] = target: T2, NAD-dependent protein deacetylase sirtuin-1 (Homo sapiens); assay: Activation of human SIRT1 expressed in Escherichia coli after 1 hr by fluorescent biochemical assay; outline: as §1
[9] = target: T1, NAD-dependent protein deacetylase sirtuin-2 (Homo sapiens); assay: Activation of human SIRT2 expressed in Escherichia coli at 1 to 50 uM after 1 hr by fluorescent biochemical assay; outline: as §1
[10] = target: T3, NAD-dependent protein deacetylase sirtuin-3, mitochondrial (Homo sapiens); assay: Activation of human SIRT3 expressed in Escherichia coli after 1 hr by fluorescent biochemical assay; outline: as §1
U-937 [11] = assay: Cell cycle arrest in human U937 cells assessed as accumulation at G1/S phase at 50 uM after 30 hrs by FACS analysis; type: functional, cell-based
Outline: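 U937 cells given 50 μM for 30 h. 2.5 × 10^5 cells lysed in hypotonic buffer (0.1% Triton X-100, 0.1% sodium citrate, 50 μg/mL PI, RNase A) for 30 min in the dark, then DNA content measured by flow cytometry. Done in triplicate.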

[12] = target: T1, NAD-dependent protein deacetylase sirtuin-2 (Homo sapiens); assay: Activation of human SIRT2 expressed in Escherichia coli after 1 hr by fluorescent biochemical assay; outline: as §1
U-937 [13] = assay: Induction of granulocyte differentiation in human U937 cells assessed as increase in phycoerythrine-conjugated CD11c expression at 50 uM after 30 hrs by propidium iodide staining-based FACS analysis; type: functional
Outline: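 U937 cells given 50 μM for 30 h, then stained with CD11c-PE (or PE-mouse IgG1 control) for 30 min at 4 °C in the dark. Cells were resuspended in PBS with PI (0.25 μg/mL) and analyzed by FACS, with PI-positive cells excluded. Readout: CD11c+/PI− cells.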

MCF7 [14] = assay: Induction of granulocyte differentiation in human MCF7 cells assessed as increase in phycoerythrine-conjugated CD11c expression at 50 uM after 30 hrs by propidium iodide staining-based FACS analysis; type: functional, cell-based
C2C12 [15] = assay: Increase in mitochondrial function in mouse C2C12 cells assessed as enhancement of mitochondrial density at 50 uM after 16 hrs by green FM dye straining-based fluorescence assay; type: functional, cell-based
Outline: (§2)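 C2C12 myoblasts (3000 cells/well) treated for 16 h (overnight), with DMSO as control. Cells then stained with MitoTracker Green FM (200 nM) and fluorescence intensity read after subtracting background from unstained wells.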

C2C12 [16] = assay: Increase in mitochondrial function in mouse C2C12 cells assessed as enhancement of mitochondrial density at 10 to 50 uM after 16 hrs by green FM dye straining-based fluorescence assay; type: functional, cell-based; outline: as §2
[17] = target: T4, Peroxisome proliferator-activated receptor gamma coactivator 1-alpha (Homo sapiens) (UniProt Q9UBK2); assay: Stimulation of PGC1-alpha-mediated transcriptional activity of mTFA promoter in mouse C2C12 cells expressing NRF1 site after 16 hrs by luciferase reporter gene assay; type: cell-based
T4 sequence (whole entry): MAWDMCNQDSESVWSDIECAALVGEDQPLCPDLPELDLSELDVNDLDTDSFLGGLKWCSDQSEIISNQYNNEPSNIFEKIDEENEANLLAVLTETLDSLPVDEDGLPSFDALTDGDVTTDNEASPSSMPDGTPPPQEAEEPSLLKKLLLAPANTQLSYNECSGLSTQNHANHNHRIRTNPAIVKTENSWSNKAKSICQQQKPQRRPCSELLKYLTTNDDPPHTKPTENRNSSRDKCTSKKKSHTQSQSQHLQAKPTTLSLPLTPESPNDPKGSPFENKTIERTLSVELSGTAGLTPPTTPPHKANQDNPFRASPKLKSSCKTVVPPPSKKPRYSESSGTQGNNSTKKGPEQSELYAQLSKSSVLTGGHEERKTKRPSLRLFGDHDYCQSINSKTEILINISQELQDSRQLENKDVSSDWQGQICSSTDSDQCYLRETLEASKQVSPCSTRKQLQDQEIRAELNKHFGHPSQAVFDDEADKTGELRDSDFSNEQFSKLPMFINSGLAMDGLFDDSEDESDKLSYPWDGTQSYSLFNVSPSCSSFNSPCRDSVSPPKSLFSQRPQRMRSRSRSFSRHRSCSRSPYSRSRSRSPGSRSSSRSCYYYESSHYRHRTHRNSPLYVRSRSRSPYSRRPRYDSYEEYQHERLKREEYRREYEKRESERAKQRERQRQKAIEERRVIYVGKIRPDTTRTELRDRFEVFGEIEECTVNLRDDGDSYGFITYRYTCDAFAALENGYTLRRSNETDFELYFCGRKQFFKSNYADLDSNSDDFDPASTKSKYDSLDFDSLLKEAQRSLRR
Outline: (§3)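 C2C12 myoblasts in DMEM with 10% heat-inactivated FCS were reverse-transfected (Lipofectamine) with a luciferase reporter carrying either the wild-type mTFA promoter or a mutant lacking the NRF1 site. Cells plated at 3000/well and treated for 16 h (overnight). Luciferase activity compared with DMSO-treated cells by Student's t-test.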

C2C12 [18] = assay: Stimulation of transcriptional activity of mTFA promoter in mouse C2C12 cells after 16 hrs by luciferase reporter gene assay; type: functional, cell-based; outline: as §3

With `CCOC(=O)C1=CN(C2CC2)C=C(C(=O)OCC)C1c1ccccc1` the inhibition [1] was 53.7%, the Activity (U-937 [2]) was 3% and the Activity (MCF7 [3]) was “inactive”. For the same compound, the Activity (MCF7 [4]) was “inactive” and the Activity (U937 (Homo sapiens)) was “inactive”.

With `NC(=O)C1=CN(Cc2ccccc2)C=C(C(N)=O)C1c1ccccc1` the Activity [5] was 65%, the inhibition [6] was “inactive” and the inhibition [1] was “inactive”. The Activity [7] was “inactive”, the Activity [8] was “Dose-dependent effect” and the Activity [9] was “inactive”. For the same compound, the EC150 [10] was > 50 µM, the Activity (U-937 [11]) was “Active” and the Activity (MCF7 [3]) was “inactive”. For the same compound, the Activity (MCF7 [4]) was “inactive” and the Activity (U937 (Homo sapiens)) was “inactive”.

With `O=C(O)C1=CN(Cc2ccccc2)C=C(C(=O)O)C1c1ccccc1` the Activity [5] was 70%, the inhibition [6] was “inactive” and the inhibition [1] was “inactive”. The Activity [7] was “inactive”, the Activity [8] was “Dose-dependent effect” and the EC150 [8] was 1 µM. The EC150 [12] was 15 µM, the EC150 [10] was 50 µM and the Activity (U-937 [11]) was “Active”. For the same compound, the Activity (MCF7 [3]) was “inactive”, the Activity (MCF7 [4]) was “inactive” and the Activity (U937 (Homo sapiens)) was “inactive”.

Work on `CCOC(=O)C1=CN(CCc2ccccc2)C=C(C(=O)OCC)C1c1ccccc1` yielded an inhibition [6] of 76.6%, an inhibition [1] of 49.6% and an Activity (U-937 [2]) of 3%. For the same compound, the Activity (U-937 [13]) was 12.3%, the Activity (MCF7 [3]) was “inactive” and the Activity (MCF7 [4]) was “inactive”. The Activity (MCF7 [14]) was “inactive”.

`CCOC(=O)C1=CN(c2ccccc2)C=C(C(=O)OCC)C1c1ccccc1` gave an inhibition [6] of 63.6%, an inhibition [1] of 51.3% and an Activity (U-937 [2]) of 3%. The Activity (MCF7 [3]) was “inactive”, the Activity (MCF7 [4]) was “inactive” and the Activity (U937 (Homo sapiens)) was “inactive”.

For `Oc1ccc(/C=C/c2cc(O)cc(O)c2)cc1` [RESVERATROL], the Activity [5] was 50% and the Activity (C2C12 [15]) was “Active”.

With `O=C(O)C1=CN(c2ccccc2)C=C(C(=O)O)C1c1ccccc1` the inhibition [6] was 86.6%.

For `CCOC(=O)C1=CN(Cc2ccccc2)C=C(C(=O)OCC)C1c1ccccc1`, the Activity (C2C12 [16]) was “Active”, the Activity [17] was “Dose-dependent effect” and the Activity (C2C12 [18]) was “inactive”. For the same compound, the inhibition [6] was “inactive”, the inhibition [1] was “inactive” and the Activity [7] was “inactive”. For the same compound, the Activity [8] was “Dose-dependent effect”, the EC150 [8] was 1 µM and the EC150 [12] was 25 µM. The EC150 [10] was 50 µM, the Activity (U-937 [11]) was “Active” and the Activity (MCF7 [3]) was “inactive”. For the same compound, the Activity (MCF7 [4]) was “inactive” and the Activity (U937 (Homo sapiens)) was “inactive”.

Compound `NC(=O)C1=CN(c2ccccc2)C=C(C(N)=O)C1c1ccccc1` has an inhibition [6] of 89.1%.

Reference: ChEMBL document CHEMBL1154783, “Study of 1,4-dihydropyridine structural scaffold: discovery of novel sirtuin activators and inhibitors” (2009)
